# Reference: ChEMBL document CHEMBL4152290, “1H-Benzo[d]imidazoles and 3,4-dihydroquinazolin-4-ones: Design, synthesis and antitubercular activity” (Eur J Med Chem, 2018)
# Assays:
# [1] = Cytotoxicity against African green monkey Vero assessed as cell viability at 10 ug/ml after 72 hrs by MTT assay (reference value: 100%); format: cell-based; conditions: chlorocebus sabaeus, Vero cells; read-out: Activity
# In short: (§1)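 Cells were grown in DMEM with 10% heat-inactivated FBS and penicillin-streptomycin, seeded at 2×10^3/well (HepG2, HaCat) or 1×10^3/well (Vero), then left 24 h. Compound was applied at 10 µg/mL final (2% DMSO) for 72 h at 37 °C, 5% CO2. MTT 1 mg/mL was added for 3 h, formazan dissolved in DMSO, and A595 read. Viability is expressed relative to 2% DMSO wells; mean ± SEM, triplicates, three independent experiments.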
# [2] = test system: Mycobacterium tuberculosis; test: Antitubercular activity against Mycobacterium tuberculosis H37Rv ATCC 27294 after 7 days by resazurin dye based assay; format: functional; conditions: H37Rv ATCC 27294, 168 h
# In short: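 Resazurin microtiter MIC in 7H9 with 10% ADC. Two-fold dilutions from 1 mg/mL DMSO stocks span 25.0–0.05, 10.0–0.02 or 0.02–0.0004 µg/mL, with 2.5% DMSO final. Inoculum is bead-declumped culture grown in 7H9/10% OADC/0.05% Tween 80, diluted to OD600 0.006. Plates run 7 days at 37 °C, then 0.01% resazurin for 48 h. MIC is the lowest concentration preventing the blue-to-pink change. Three independent tests.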
# [3] = Stability of the compound in PBS containing 10% DMSO at 25 degC measured immediately by HPLC analysis; format: physicochemical; conditions: read-out: Stability
# [4] = Selectivity index, ratio of cytotoxic concentration for African green monkey Vero cells by neutral red uptake assay to MIC for Mycobacterium tuberculosis H37Rv ATCC 27294; format: toxicity; conditions: read-out: Selectivity Index
# Danio rerio [5] = species: Danio rerio; test: Toxicity in Zebrafish AB embryos assessed as morphological alteration by measuring effect on body length of larvae at 3 to 20 uM measured at 2 to 5 days post fertilization by stereomicroscopic method; format: organism-based; conditions: in vivo
# In short: (§2)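 AB embryos are treated from 2 hpf to 5 dpf at 3.0, 15.0 and 20.0 µM in fish water with 1% DMSO, at 28 °C. Controls are fish water and 1% DMSO. Larvae are photographed under a stereomicroscope (3×) at 2 and 5 dpf, n = 30. Body length (µm), ocular distance (µm) and eye surface area (µm²) are measured from the images.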
# Danio rerio [6] = species: Danio rerio; test: Toxicity in Zebrafish AB embryos assessed as effect on larval survival rate at 3 to 20 uM; format: organism-based; conditions: in vivo
# In short: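 Wild-type AB zebrafish embryos are exposed from 2 hpf to 5 dpf at 3.0, 15.0 and 20.0 µM in fish water with 1% DMSO, at 28 °C on a 14/10 h light-dark cycle. Controls are fish water alone and 1% DMSO. Survival and hatching are checked daily under a stereomicroscope.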
# [7] = Stability of the compound in PBS containing 10% DMSO at 25 degC measured after 3 hrs by HPLC analysis; format: physicochemical; conditions: buffer
# Danio rerio [8] = species: Danio rerio; test: Cardiotoxicity in Zebrafish AB embryos assessed as heart beat rate at 3 uM measured at 5 days post fertilization by stereomicroscopic method (reference value: 148.1 to 158.2 bpm); format: organism-based; conditions: in vivo, 120 h
# [9] = Selectivity index, ratio of cytotoxic concentration for African green monkey Vero cells by MTT assay to MIC for Mycobacterium tuberculosis H37Rv ATCC 27294; format: toxicity; conditions: read-out: Selectivity Index
# [10] = Stability of the compound in PBS containing 10% DMSO at 37 degC measured after 6 hrs by HPLC analysis; format: physicochemical; conditions: read-out: Stability
# Danio rerio [11] = species: Danio rerio; test: Cardiotoxicity in Zebrafish AB embryos assessed as heart beat rate at 3 uM measured at 2 days post fertilization by stereomicroscopic method (reference value: 128.7 to 146.3 bpm); format: organism-based; conditions: in vivo, 48 h
# [12] = Selectivity index, ratio of cytotoxic concentration for human HaCaT cells by MTT assay to MIC for Mycobacterium tuberculosis H37Rv ATCC 27294; format: toxicity; conditions: read-out: Selectivity Index
# Danio rerio [13] = species: Danio rerio; test: Toxicity in Zebrafish AB embryos assessed as morphological alteration by measuring effect on ocular distance at 3 to 20 uM measured at 2 to 5 days post fertilization by stereomicroscopic method; format: organism-based; conditions: in vivo; in short: as §2
# Danio rerio [14] = species: Danio rerio; test: Cardiotoxicity in Zebrafish AB embryos assessed as heart beat rate at 15 uM measured at 5 days post fertilization by stereomicroscopic method (reference value: 148.1 to 158.2 bpm); format: organism-based; conditions: in vivo, 120 h
# Danio rerio [15] = species: Danio rerio; test: Induction of neurological impairment in Zebrafish AB embryos assessed as alteration in locomotor activity by measuring swimming activity at 3 to 20 uM measured at 5 days post fertilization; format: organism-based; conditions: in vivo, 120 h
# In short: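 Larvae were exposed from 2 hpf in fish water with 1% DMSO. At 5 dpf each larva was placed singly in a well of water or treatment solution. After 1 min acclimation, it was video-tracked for 5 min at 15 positions/s, and distance travelled was scored.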
# [16] = Stability of the compound in PBS containing 10% DMSO at 37 degC measured after 3 hrs by HPLC analysis; format: physicochemical; conditions: read-out: Stability
# [17] = Selectivity index, ratio of cytotoxic concentration for human HaCaT cells by neutral red uptake assay to MIC for Mycobacterium tuberculosis H37Rv ATCC 27294; format: toxicity; conditions: read-out: Selectivity Index
# [18] = Stability of the compound in PBS containing 10% DMSO at 25 degC measured after 48 hrs by HPLC analysis; format: physicochemical; conditions: buffer
# [19] = Cytotoxicity against human HepG2 cells assessed as cell viability at 10 ug/ml after 72 hrs by MTT assay (reference value: 100%); format: cell-based; conditions: read-out: Activity; in short: as §1
# [20] = Cytotoxicity against African green monkey Vero assessed as cell viability at 10 ug/ml after 72 hrs by neutral red uptake assay (reference value: 100%); format: cell-based; conditions: chlorocebus sabaeus, Vero cells; read-out: Activity
# In short: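 Seeding was 2×10^3/well for HepG2 and HaCat and 1×10^3/well for Vero. After 24 h, cells received 10 µg/mL final (2% DMSO) for 72 h at 37 °C, 5% CO2. They were washed with PBS, given neutral red 25 µg/mL in serum-free medium for 3 h, washed, and extracted 30 min with acetic acid/EtOH/water 1:50:49. A540 was read. Viability is relative to 2% DMSO controls; mean ± SEM, three experiments in triplicate.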
# Danio rerio [21] = species: Danio rerio; test: Cardiotoxicity in Zebrafish AB embryos assessed as heart beat rate at 20 uM measured at 2 days post fertilization by stereomicroscopic method (reference value: 128.7 to 146.3 bpm); format: organism-based; conditions: in vivo, 48 h
# [22] = Stability of the compound in PBS containing 10% DMSO at 25 degC measured after 6 hrs by HPLC analysis; format: physicochemical; conditions: buffer
# [23] = Stability of the compound in PBS containing 10% DMSO at 37 degC measured after 24 hrs by HPLC analysis; format: physicochemical; conditions: PBS containing 10% DMSO; read-out: Stability
# [24] = Stability of the compound in PBS containing 10% DMSO at 37 degC measured immediately by HPLC analysis; format: physicochemical; conditions: read-out: Stability
# [25] = Stability of the compound in PBS containing 10% DMSO at 37 degC measured after 48 hrs by HPLC analysis; format: physicochemical; conditions: read-out: Stability
# Danio rerio [26] = species: Danio rerio; test: Toxicity in Zebrafish AB embryos assessed as morphological alteration by measuring effect on surface area of eyes at 3 to 20 uM measured at 2 to 5 days post fertilization by stereomicroscopic method; format: organism-based; conditions: in vivo; in short: as §2
# [27] = Stability of the compound in PBS containing 10% DMSO at 25 degC measured after 12 hrs by HPLC analysis; format: physicochemical; conditions: buffer
smiles,measurement,setting,value
O=C(CSc1nc2ccccc2c(=O)[nH]1)NCC1CCCCC1,"viability at 72 h, 10 ug/ml",[1],89%
same,MIC,[2],0.94 µM
same,remaining at 0 h,[3],100%
same,selectivity ratio,[4],≤ 32
same,Activity,Danio rerio [5],Non-Toxic
same,Activity,Danio rerio [6],Non-Toxic
same,Stability,[7],103%
same,Activity,Danio rerio [8],157.8 bpm
same,selectivity ratio,[9],≤ 32
same,remaining at 6 h,[10],109%
same,Activity,Danio rerio [11],140.7 bpm
same,selectivity ratio,[12],≤ 32
same,Activity,Danio rerio [13],Non-Toxic
same,Activity,Danio rerio [14],158.9 bpm
same,Activity,Danio rerio [15],Non-Toxic
same,remaining at 3 h,[16],106%
same,selectivity ratio,[17],≤ 32
same,Stability,[18],125%
same,"viability at 72 h, 10 ug/ml",[19],79%
same,"viability at 72 h, 10 ug/ml",[20],97%
same,Activity,Danio rerio [21],152.6 bpm
same,Stability,[22],115%
same,remaining at 24 h,[23],104%
same,remaining at 0 h,[24],100%
same,remaining at 48 h,[25],105%
same,Activity,Danio rerio [26],Non-Toxic
same,Stability,[27],112%
